HUVEC inhibit = blocks proliferation of human endothelial cells; HUVEC proliferation, CellTiter-Glo luminescence, 72 h; hits give low values; viability, % at 10 µM (by protocol); 1.1% of 86,000 active; AID 648;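 active = viability at or below 30%; inactive = viability above 30%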;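 note: 100% = median luminescence of DMSO-only cell control wells on each plate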
HCT116 bCat-KO = beta-catenin-lacking colon tumor cell growth suppression | HCT116 beta-catenin knockout viability, CellTiter-Glo, 60 h; hits give low values | AID 818 | 1.5% of 140,000 active | viability, % at 10 µM;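 active = viability at or under a set limit, the compound median less 4 SD, cut at about 6% in these data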;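 note: 0% = Hyamine 1622 control at 20 µM and 100% = untreated cell control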
Lung fibro prol = blocks proliferation of human lung fibroblasts | 1.1% of 85,000 active | LL 47 human lung fibroblast viability, ATP luminescence; hits give low values | viability, % at 10 µM;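 active = viability at or below 50% in the single dose screen; inactive = viability above 50%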;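 note: compound exposure lasted 72 h before the ATP readout; 100% = median luminescence of untreated cell-only wells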
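Test system: LL 47 human lung fibroblasts / Incubation: 72 h compound exposure at 37 °C after overnight plating / Technique: luminescent ATP detection, CellTiter-Glo / Compound dosing: 0.1% DMSO in all compound wells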
H69AR growth 86K = blocks growth of human H69AR lung tumor cells; viability, % at 10 µM; H69AR lung tumor viability, ATP luminescence, 72 h; hits give low values; 6% of 85,000 active;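 active = viability at or below 40%; inactive = viability above 40%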;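 note: multidrug resistant small cell line overexpressing MRP-1 efflux transporter; 100% = mean luminescence of untreated control wells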
PTEN del growth = growth suppressors of cells with PTEN tumor suppressor deletion. HCT116 PTEN-null viability, CellTiter-Glo, 60 h; hits give low values. viability, % at 10 µM. 1.2% of 140,000 active;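 active = viability at or below a set limit, 4 SD under the median of all tested compounds, cut at about 3.7% in these data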;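 note: PTEN knockout HCT116 line with beta catenin targeted HCT116 as companion control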
Starred values were filed as active, the others as inactive; nt = no result shown. The entries come from a sample that favours hits as a whole.

SMILES	HUVEC inhibit	HCT116 bCat-KO	Lung fibro prol	H69AR growth 86K	PTEN del growth
O=c1c2ccccc2nc(/C=C/c2ccc([N+](=O)[O-])cc2)n1CCCO	nt	55	nt	nt	56
Cc1cc(Nc2ccccc2)n(-c2nc3ccccc3[nH]2)n1	45	22	67	37*	13
CC(C)Cn1c(=O)c(C(=O)NCc2ccccn2)c(O)c2ccccc21	84	49	92	29*	54
CC(C)(C)c1ccc(S(=O)(=O)N2CCC(c3nc4ccc(Cl)cc4[nH]3)CC2)cc1	67	67	85	35*	47
c1ccc2c(CCNc3ncnc4nc[nH]c34)c[nH]c2c1	65	47	84	20*	38
CCOC(=O)c1oc2ccccc2c1NC(=O)c1cccc(OC)c1	100	90	97	78	78
Cc1cccc(Nc2nnc(SC/C(O)=C(\C#N)c3nc4ccccc4[nH]3)s2)c1C	nt	91	nt	nt	79
CCN(CC)c1cc(-c2ccccc2)ncn1	nt	100	nt	nt	109
Cc1csc(SCC(=O)Nc2sc3c(c2C#N)CCC3)n1	78	48	94	32*	47
N#CC1=C(SCC(=O)NC23CC4CC(CC(C4)C2)C3)NC(=O)C(C#N)C12CCCCC2 (stereo not drawn)	56	50	80	9.1*	39
COc1cc(Cl)c(C)cc1NC(=O)COC(=O)/C=C/c1c(C)nn(C2CCS(=O)(=O)C2)c1Cl (stereo not drawn)	56	86	65	33*	82
CCOC(=O)C1(N(CC)CC)Sc2cc(C)ccc2NC1=O (stereo not drawn)	74	24	55	15*	26
O=C(c1ccco1)N1CCN(c2nc3ccccc3c(=O)n2-c2ccccc2)CC1	104	85	100	59	81
Cc1cc(NC(=O)c2c(F)cccc2Cl)n(-c2nc3ccccc3[nH]2)n1	59	21	79	28*	16
COc1ccc2[nH]c(=O)c(CN(C3CCCCC3)C(c3nnnn3Cc3ccco3)C(C)C)cc2c1 (stereo not drawn)	56	50	39*	96	47
CCCCc1ccc(-c2csc(/C(C#N)=C\c3ccc(C)o3)n2)cc1	nt	95	nt	nt	87
COc1ccc(-c2cc(C(=O)Nc3cc(C)n(Cc4ccc(Cl)cc4)n3)no2)cc1OC	46	78	106	14*	70
Cc1ccc(C=Nc2ccc(N(C)C)cc2)o1	90	5.4*	106	68	38
O=C(CSc1ccc2nnc(-c3cccs3)n2n1)N1CCOCC1	94	nt	92	79	nt
Cc1ccc2nsnc2c1NC(=O)c1cccnc1Cl	nt	90	nt	nt	95
COC(=O)c1ccccc1NC(=O)CN1CCC(n2nnc3cc(C)ccc32)CC1	82	nt	99	82	nt
CCOC(=O)C1CCN(CC(=O)Nc2c(C(=O)OC)[nH]c3ccccc23)CC1	103	75	102	1.9*	85
CC1=CC(C)(C)N(S(=O)(=O)c2ccc(F)cc2)c2ccccc21	62	18	51	19*	21
Cc1ccc(S(=O)(=O)ON2C(=O)c3ccccc3C2=O)c(C)c1	nt	86	nt	nt	93
O=C(CN1CCN(c2ccccc2F)CC1)Nc1ccccc1F	97	93	95	95	96
SMILES	HUVEC inhibit	HCT116 bCat-KO	Lung fibro prol	H69AR growth 86K	PTEN del growth
CCOc1ccc2nc(NC3=NC(C)(C)C=C(C)N3)nc(C)c2c1	nt	5.0*	nt	nt	12
Cc1nonc1NC(=O)CSc1nc2cc(Cl)ccc2c2c1CCCC2	61	89	101	60	77
COc1ccccc1NC(=O)CSc1nnc(C)o1	102	104	119	79	100
COc1cccc(C2CC(c3c(-c4ccccc4)c4cc(Cl)ccc4[nH]c3=O)=NN2S(C)(=O)=O)c1OC (stereo not drawn)	56	55	91	22*	37
O=C(c1ccc(COc2c(F)c(F)c(F)c(F)c2F)o1)N1CCN(Cc2ccc3c(c2)OCO3)CC1	94	85	93	28*	76
CCN(CC)S(=O)(=O)c1cccc(-c2nnc(SCC(=O)c3cc(C)n(C4CC4)c3C)o2)c1	97	nt	88	67	nt
Cn1c(=O)c2cc(S(=O)(=O)N3CCN(c4cccc(C(F)(F)F)c4)CC3)ccc2n(C)c1=O	68	68	58	25*	58
O=C(Sc1nnnn1C1CCCCC1)c1cccs1	106	103	nt	35*	110
N#CC1=C(N)SC(C(=O)c2ccccc2)C1c1cccs1 (stereo not drawn)	105	88	96	86	82
O=C(N/N=C/C=C\c1ccccc1[N+](=O)[O-])c1cc(-c2ccc3ccccc3c2)n[nH]1	nt	4.7*	nt	nt	5
Cc1c(CCC(C)C)c(-n2ccnc2C)n2c(nc3ccccc32)c1C#N	105	72	100	23*	74
COc1ccc2c(c1)N(C(=O)CN1C(=O)C3CCCCC3C1=O)C(C)(C)C=C2C (stereo not drawn)	94	89	94	90	92
CCCOc1ccc(C(=O)NNC(=S)NC(=O)CC)cc1	nt	5.5*	nt	nt	6
O=C(NNc1nc2cc3c(cc2s1)OCO3)c1cccc(F)c1	nt	0.6*	nt	nt	0.2*
COc1ccc(/C=C/C(=O)Nc2nc(C)c(C(=O)N(C)C)s2)cc1	nt	98	nt	nt	100
Cc1c(/C(Cc2ccccc2)=N/O)c2ccccc2n1C	80	85	104	88	76
O=C(OCC#CCSc1nnc(-c2cccc3ccccc23)o1)c1cccs1	82	92	98	35*	86
CN1CCN(c2nc(-c3ccccc3)c3cc(Cl)ccc3n2)CC1	49	56	72	39*	44
CCOc1ccc(NC(=O)CSc2nnc(-c3ccncc3)n2CC2CCCO2)cc1 (stereo not drawn)	90	86	103	89	99
O=S(=O)(Cc1ccccc1)/C1=C(\N2CCOCC2)CCCCCC1	nt	96	nt	nt	90
Cc1ccc2cc3c(NC(=O)c4ccco4)nn(CC(C)C)c3nc2c1	52	76	86	35*	87
Cc1ccc(C2C(/C=C3/SC(=S)NC3=O)=C(c3cccs3)Oc3ccccc32)cc1 (stereo not drawn)	49	64	92	14*	60
O=C1c2ccccc2-c2onc3ccc(NCc4ccco4)c1c23	54	54	87	34*	50
Cc1cc(NC(=O)CSc2nc(C(C)C)nc3sc4c(c23)CCCC4)no1	60	66	18*	5.6*	71
O=C(Nc1ccc2oc(-c3ccccc3F)nc2c1)c1ncn[nH]1	nt	101	nt	nt	85
COc1ccc(S(=O)(=O)n2nc(OC(=O)c3c(-c4ccccc4Cl)noc3C)cc2N)cc1	83	97	110	28*	94
O=C(Nc1nnc(-c2ccccc2)o1)c1nc2ccccc2s1	67	nt	90	29*	nt
COC(=O)/C(=C1/Oc2ccc(C(C)(C)C)cc2S1)C(F)(F)F	nt	98	nt	nt	104

Screens: PubChem, SRMLSC
